The text below walks through data of ChEMBL document CHEMBL1139138, “Pyrrolidine-constrained phenethylamines: The design of potent, selective, and pharmacologically efficacious dipeptidyl peptidase IV (DPP4) inhibitors from a lead-like screening hit” (Bioorg Med Chem Lett, 2007).

Data set [1] in a line: Oral bioavailability in dog at 2.5 mg/kg, po. Type of data set: ADME, organism-based, Canis lupus familiaris. The following applies: in vivo. The method, boiled down:
(§1)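 Pharmacokinetics in rat dosed at 5 mg/kg and in dog and monkey dosed at 2.5 mg/kg. Cmax, t1/2 (terminal) and AUC were taken from oral dosing. F is oral bioavailability. Vss is volume of distribution at steady state.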

The subject of a further data set is Canis familiaris. The data set is described as follows: AUC in dog at 2.5 mg/kg, po. The data set is classed as ADME, organism-based, Canis lupus familiaris, Plasma. More on the design: dose 2.5 mg/kg, route oral. The following applies: in vivo. The method, boiled down:
as §1

Data set [2] relates to Rattus norvegicus. The data set is described as follows: Volume of distribution at steady state in Sprague-Dawley rat at 5 mg/kg, po. The data set is classed as ADME, organism-based. Also noted: dose 5 mg/kg, route oral. The settings on record: in vivo. The method in brief: as §1
Data set [3] in a line: Cmax in Sprague-Dawley rat at 5 mg/kg, po. The data set is classed as ADME, organism-based. Also noted: dose 5 mg/kg, route oral. The following applies: in vivo. The method, boiled down:
as §1

Data set [4] can be described thus: Half life in human liver microsome. The data set is classed as ADME. The settings on record: liver microsomes. The method in brief:
(§2)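 Stability on incubation with rat or human liver microsomes, expressed as half-life.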
For orientation: Microsomes from liver hold many membrane-bound enzymes, among them those of drug oxidation.

Data set [5] is described as follows: Plasma concentration in ZDF rat at 1 mg/kg after 240 mins. Type of data set: ADME, organism-based. More on the design: dose 1 mg/kg. The method, boiled down: (§3)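 Female ZDF rats, 10 weeks old, fasted overnight and dosed orally at 1 mg/kg four hours before feeding (t = 0). Plasma drug concentration and the matching plasma DPP4 inhibition were determined at t = 0 and t = 240 min.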

Data set [6] can be described thus: Half life in dog at 2.5 mg/kg, po. Type of data set: ADME, organism-based, Canis lupus familiaris. More on the design: dose 2.5 mg/kg, route oral. The settings on record: in vivo. The method, boiled down:
as §1

The target in a further data set is Cytochrome P450 2C9 (Homo sapiens, UniProt P11712). The data set is described as follows: Inhibition of CYP2C9. Type of data set: ADME.
Cytochrome P450 2C9, sequence (P11712 whole entry): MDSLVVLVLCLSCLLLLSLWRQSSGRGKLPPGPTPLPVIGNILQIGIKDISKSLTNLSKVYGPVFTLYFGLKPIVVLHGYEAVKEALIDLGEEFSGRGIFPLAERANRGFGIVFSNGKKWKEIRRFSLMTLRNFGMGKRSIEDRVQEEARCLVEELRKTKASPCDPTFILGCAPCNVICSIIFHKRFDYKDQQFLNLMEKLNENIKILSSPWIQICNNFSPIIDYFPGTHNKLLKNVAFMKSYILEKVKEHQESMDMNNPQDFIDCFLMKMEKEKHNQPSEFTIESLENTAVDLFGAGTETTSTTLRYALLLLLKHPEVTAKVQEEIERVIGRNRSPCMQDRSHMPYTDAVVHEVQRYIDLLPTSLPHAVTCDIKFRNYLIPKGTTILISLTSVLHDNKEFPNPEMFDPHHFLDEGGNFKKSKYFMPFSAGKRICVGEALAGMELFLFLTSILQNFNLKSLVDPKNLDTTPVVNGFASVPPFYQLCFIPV
In data set [7] the test system is Rattus norvegicus. The experiment in a line: Reduction of glucose level in ZDF rat at 1 mg/kg, po […]. Type of data set: functional. More on the design: scale not given: the % may be the effect or the level left. The method, boiled down: (§4)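 Female Zucker diabetic fatty rats, 10 weeks old, fasted overnight (n = 10/group). They were dosed orally with vehicle or inhibitor at 0.3, 1 or 3 mg/kg at t = −240 min and allowed to feed at t = 0. Blood glucose lowering was measured relative to vehicle.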

The nature of data set [8]: Plasma clearance in Sprague-Dawley rat at 5 mg/kg, po. Type of data set: ADME, organism-based. More on the design: dose 5 mg/kg, route oral. The method, boiled down: as §1
In data set [9] the test system is Rattus norvegicus. The data set is described as follows: AUC in Sprague-Dawley rat at 5 mg/kg, po. The data set is classed as ADME, organism-based, Plasma. Also noted: dose 5 mg/kg, route oral. The settings on record: in vivo. The method in brief:
as §1

Data set [10] can be described thus: Oral bioavailability in Sprague-Dawley rat at 5 mg/kg, po. The data set is classed as ADME, organism-based. The settings on record: in vivo. The method in brief:
as §1

For a further data set, the target named is Cytochrome P450 2D6 (Homo sapiens, UniProt P10635). The data set is described as follows: Inhibition of CYP2D6. The data set is classed as ADME.
Cytochrome P450 2D6, sequence (P10635 whole entry): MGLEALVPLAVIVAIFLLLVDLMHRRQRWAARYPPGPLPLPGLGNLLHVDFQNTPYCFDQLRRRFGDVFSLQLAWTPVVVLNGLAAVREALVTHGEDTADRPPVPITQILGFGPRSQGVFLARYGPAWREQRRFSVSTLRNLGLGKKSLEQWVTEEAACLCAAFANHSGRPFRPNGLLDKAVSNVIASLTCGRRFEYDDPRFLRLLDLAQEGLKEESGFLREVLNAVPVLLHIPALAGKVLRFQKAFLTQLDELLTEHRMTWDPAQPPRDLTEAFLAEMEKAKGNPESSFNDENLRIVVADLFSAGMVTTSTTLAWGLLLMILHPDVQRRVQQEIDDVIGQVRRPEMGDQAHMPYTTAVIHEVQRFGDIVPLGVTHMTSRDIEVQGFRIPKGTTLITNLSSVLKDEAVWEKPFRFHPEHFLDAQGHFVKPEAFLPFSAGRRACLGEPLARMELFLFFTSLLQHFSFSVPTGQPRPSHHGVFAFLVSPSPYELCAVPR
Data set [11] in a line: Half life in rat liver microsome. The settings on record: liver microsomes. The data set is classed as ADME. The method, boiled down: as §2
The nature of data set [12]: Cmax in dog at 2.5 mg/kg, po. The settings on record: in vivo. The data set is classed as ADME, organism-based, Canis lupus familiaris. More on the design: dose 2.5 mg/kg, route oral. The method, boiled down: as §1
The test system of data set [13] is Rattus norvegicus. The data set is described as follows: Reduction of glucose level in ZDF rat at 0.3 mg/kg, po by […]. More on the design: scale not given: the % may be the effect or the level left. The data set is classed as functional. The method in brief: as §4
The subject of data set [14] is Rattus norvegicus. The experiment in a line: Reduction of glucose level in ZDF rat at 3 mg/kg, po […]. More on the design: scale not given: the % may be the effect or the level left. The data set is classed as functional. The method, boiled down: as §4
Data set [15] has as its system Rattus norvegicus. The data set is described as follows: Inhibition of DPP4 in ZDF rat at 1 mg/kg after 240 mins. The data set is classed as functional. The following applies: 4 h. The method, boiled down:
as §3

Data set [16] is described as follows: Half life in Sprague-Dawley rat at 5 mg/kg, po. The following applies: in vivo. More on the design: dose 5 mg/kg, route oral. Type of data set: ADME, organism-based. The method, boiled down: as §1
For another data set, the target named is T1, Prolyl endopeptidase FAP (Homo sapiens, UniProt Q12884).
T1 sequence (Q12884 whole entry): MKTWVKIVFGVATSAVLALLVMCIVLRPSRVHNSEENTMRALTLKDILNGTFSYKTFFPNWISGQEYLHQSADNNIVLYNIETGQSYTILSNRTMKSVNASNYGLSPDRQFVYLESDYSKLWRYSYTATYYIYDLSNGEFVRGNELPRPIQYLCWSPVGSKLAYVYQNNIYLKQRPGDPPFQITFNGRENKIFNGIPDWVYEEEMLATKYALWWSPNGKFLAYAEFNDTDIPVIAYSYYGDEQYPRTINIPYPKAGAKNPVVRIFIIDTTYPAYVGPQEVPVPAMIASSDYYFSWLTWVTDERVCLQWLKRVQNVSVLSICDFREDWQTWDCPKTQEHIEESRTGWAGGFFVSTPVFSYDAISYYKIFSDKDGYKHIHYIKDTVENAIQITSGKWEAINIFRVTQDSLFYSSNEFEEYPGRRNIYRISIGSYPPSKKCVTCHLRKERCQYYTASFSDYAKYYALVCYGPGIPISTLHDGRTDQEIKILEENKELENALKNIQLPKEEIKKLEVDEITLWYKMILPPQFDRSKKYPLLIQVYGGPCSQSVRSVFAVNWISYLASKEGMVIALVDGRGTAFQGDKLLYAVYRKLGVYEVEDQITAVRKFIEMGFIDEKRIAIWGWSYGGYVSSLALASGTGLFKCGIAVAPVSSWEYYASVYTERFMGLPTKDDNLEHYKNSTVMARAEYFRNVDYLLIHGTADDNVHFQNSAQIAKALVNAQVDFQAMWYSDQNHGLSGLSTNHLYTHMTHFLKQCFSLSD
The data set is described as follows: Inhibition of human FAPalpha.

The target of the next data set is Cytochrome P450 3A4 (Homo sapiens, UniProt P08684). The experiment in a line: Inhibition of CYP3A4. Type of data set: ADME.
Cytochrome P450 3A4, sequence (P08684 whole entry): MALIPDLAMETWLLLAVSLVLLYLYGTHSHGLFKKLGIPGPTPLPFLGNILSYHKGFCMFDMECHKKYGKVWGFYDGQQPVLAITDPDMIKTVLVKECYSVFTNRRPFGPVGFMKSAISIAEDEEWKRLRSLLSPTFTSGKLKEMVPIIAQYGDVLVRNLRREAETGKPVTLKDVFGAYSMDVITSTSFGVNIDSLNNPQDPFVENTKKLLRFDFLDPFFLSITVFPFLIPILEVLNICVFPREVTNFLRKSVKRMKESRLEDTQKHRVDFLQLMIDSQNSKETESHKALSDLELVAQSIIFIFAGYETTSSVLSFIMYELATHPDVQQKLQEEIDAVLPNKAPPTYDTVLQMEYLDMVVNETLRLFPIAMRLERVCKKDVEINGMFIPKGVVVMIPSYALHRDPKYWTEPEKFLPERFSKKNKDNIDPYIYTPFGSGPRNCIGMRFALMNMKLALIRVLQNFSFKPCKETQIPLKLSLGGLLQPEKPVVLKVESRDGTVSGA
A short description of data set [17]: Plasma clearance in dog at 2.5 mg/kg, po. Also noted: dose 2.5 mg/kg, route oral. Type of data set: ADME, organism-based, Canis lupus familiaris. The method in brief: as §1
Another data set deals with T2, Prolyl endopeptidase (Homo sapiens, UniProt P48147).
T2 sequence (P48147 whole entry): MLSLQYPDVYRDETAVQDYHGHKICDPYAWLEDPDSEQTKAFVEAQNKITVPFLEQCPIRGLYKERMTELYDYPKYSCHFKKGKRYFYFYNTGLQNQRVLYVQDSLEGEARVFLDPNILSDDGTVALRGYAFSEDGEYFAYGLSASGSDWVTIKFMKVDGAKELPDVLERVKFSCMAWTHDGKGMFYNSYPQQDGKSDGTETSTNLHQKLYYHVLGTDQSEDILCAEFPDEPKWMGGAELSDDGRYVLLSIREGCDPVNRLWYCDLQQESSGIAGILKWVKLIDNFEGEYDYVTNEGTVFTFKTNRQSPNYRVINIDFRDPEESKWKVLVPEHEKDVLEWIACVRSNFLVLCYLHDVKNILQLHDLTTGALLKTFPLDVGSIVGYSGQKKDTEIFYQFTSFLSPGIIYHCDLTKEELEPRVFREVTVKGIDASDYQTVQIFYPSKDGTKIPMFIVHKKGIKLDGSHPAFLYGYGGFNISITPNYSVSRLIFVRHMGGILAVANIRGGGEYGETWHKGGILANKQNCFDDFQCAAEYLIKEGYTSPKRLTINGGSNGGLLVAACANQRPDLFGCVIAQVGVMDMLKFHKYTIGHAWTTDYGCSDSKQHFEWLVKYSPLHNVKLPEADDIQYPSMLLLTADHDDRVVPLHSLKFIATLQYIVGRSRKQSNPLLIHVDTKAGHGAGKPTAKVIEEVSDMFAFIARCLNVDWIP
The data set is described as follows: Inhibition of human POP.

As to `CS(=O)(=O)c1cccc(-c2ncnc(N3CC(N)C(c4cc(F)c(F)cc4F)C3)n2)c1` (stereo not drawn), the results for the bioavailability in data set [1] and in data set [10] were 100% and 74%, respectively. Further, the AUC (as a rule, the area under the concentration-time curve, a measure of exposure) in the data set with Canis familiaris worked out at 12200 ng·h/mL; in the data set with Rattus norvegicus [9] it was 24400 ng·h/mL. The Vdss with Rattus norvegicus [2] was 1.15 L/kg. Besides, the maximum concentration (Cmax) (commonly the maximum level reached in the sampled fluid or tissue) in data set [3] was determined as 1970 ng/mL; in [12], 691 ng/mL. In addition, the half-life (as a rule, how long it takes for the measured level to halve) in data set [4] was > 3 h; in data set [6], 14.9 h; in data set [11], > 3 h; in [16], 5.5 h. In addition, in data set [5], the concentration at 4 h was 373 ng/mL. Moreover, the IC50 against Cytochrome P450 2C9, against Cytochrome P450 2D6 and against Cytochrome P450 3A4 was > 10 µM throughout. Moreover, the Activity in the data set with Rattus norvegicus [7] is -39%; with Rattus norvegicus [13], -32%; in the data set with Rattus norvegicus [14], -37%. The CL/F (as a rule, clearance divided by bioavailability, as obtained after extravascular dosing) in data set [8] was 2.5 mL/min/kg; in [17], 3.5 mL/min/kg. Moreover, in the data set on Rattus norvegicus [15], the inhibition in vivo (in general, the share of the control response that was lost under treatment) at 1 mg/kg is > 98%. Besides, the Ki at Prolyl endopeptidase FAP and at Prolyl endopeptidase was > 30 µM throughout.
